The source of these data is ChEMBL document CHEMBL3414483, “New heterocyclic hybrids of pyrazole and its bioisosteres: design, synthesis and biological evaluation as dual acting antimalarial-antileishmanial agents” (Eur J Med Chem, 2015).

In brackets after ≈: the same amount, converted by molar mass. Activity calls are given as the source filed them. No cut-off for these calls is given here.

The test system of test [1] is Leishmania aethiopica. Nature of the test: Antileishmanial activity against amastigote stage of Leishmania aethiopica after 72 hrs by resazurin staining-based fluorescence assay. It counts as functional, organism-based. Put shortly: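 Axenic L. aethiopica amastigotes (50 µl of 2 × 10^7 cells/ml) exposed to serial dilutions at final 0.04–10 µg/ml for 72 h at 31 °C, humidified, 5% CO₂. Resazurin was added at 68 h and fluorescence read at 72 h (ex 530/em 590 nm). EC50 from sigmoidal dose–response fits, mean ± SD of triplicate experiments run in duplicate. Controls were medium alone and 1% DMSO.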

Test [2] has as its system Plasmodium berghei. Nature of the test: Antimalarial activity against Plasmodium berghei str. ANKA infected in Swiss albino mouse assessed as parasitemia at 0.048 mmol/kg/day, po qd […] by microscopic analysis relative to control. The class given is functional. Put shortly: (§1)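 Four-day suppressive test. Mice were infected iv on day 0 with 0.2 ml of 2 × 10^7 P. berghei ANKA-parasitized erythrocytes from a donor mouse, diluted in saline. From 2 h post-infection they were dosed orally at 0.048 mmol/kg/day for days 0–3, five mice per group. The vehicle was 7% Tween and 3% ethanol in water. On day 4, Giemsa smears were scored over 5 fields of about 100 RBC each. Suppression was calculated relative to the vehicle group, taken as 100%.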

The subject of test [3] is Leishmania aethiopica. Nature of the test: Antileishmanial activity against promastigote stage of Leishmania aethiopica after 24 hrs by alamar blue staining-based […]. It counts as functional, organism-based. Put shortly: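 L. aethiopica promastigotes, 3 × 10^6 per well, given compounds from DMSO stocks in three-fold dilutions at 10 to 0.04 µg/ml (final DMSO ≤0.1%), in duplicate, at room temperature (21 ± 1 °C). Alamar blue (resazurin) was added after 24 h and absorbance read 48 h later at 540 and 630 nm. Negative control was parasites, medium and DMSO.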

In test [4] the test system is Plasmodium berghei. Nature of the test: Antimalarial activity against Plasmodium berghei str. ANKA infected in Swiss albino mouse assessed as supression of parasitemia at 0.048 mmol/kg/day, po qd for 3 days by microscopic analysis relative to control. The class given is functional. The gist of the method:
as §1

In test [5] the test system is Plasmodium berghei. Nature of the test: Antimalarial activity against Plasmodium berghei str. ANKA infected in Swiss albino mouse assessed as survival at 0.048 mmol/kg/day, po qd for 3 days by microscopic analysis relative to control. It counts as functional. Put shortly: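 P. berghei ANKA infected mice, 4-day suppressive test. Day 0: 0.2 ml of 2 x 10^7 parasitized erythrocytes given i.v. (donor blood, 20-30% parasitemia, diluted in saline). Oral dosing at 0.048 mmol/kg/day from 2 h post-infection, then days 1-3 at 24 h intervals. Vehicle 7% Tween, 3% ethanol in water. Five mice/group. Survival time recorded per mouse; mean compared with vehicle group.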

With `Cc1ccc(-c2nn(-c3ccc(C)cc3)cc2C2CC(c3ccccc3)=NN2)cc1` (stereo not given), the IC50 was determined as 2.37 µg/mL (≈ 6.04 µM) with Leishmania aethiopica [1] and 2.84 µg/mL (≈ 7.25 µM) with Leishmania aethiopica [3]. Besides, the Activity with Plasmodium berghei [2] came out at 30%; in the test with Plasmodium berghei [4] it was 65.12%. Further, in the test on Plasmodium berghei [5], the Survival turned out to be 7.62 days.
Taken in the same sequence, the figures for `CC(=O)N(C1=NN(C(C)=O)C(c2cn(-c3ccc(C)cc3)nc2-c2ccc([N+](=O)[O-])cc2)S1)c1ccccc1` (stereo not given) were 1.21 µg/mL (≈ 2.24 µM), 0.846 µg/mL (≈ 1.57 µM), 18%, 79.07% and 10.4 days.
In the same order, the values of `CC(=O)N(C1=NN(C(C)=O)C(c2cn(-c3ccc(C)cc3)nc2-c2ccc(C)cc2)S1)c1ccccc1` (stereo not given) are 0.82 µg/mL (≈ 1.61 µM), 0.862 µg/mL (≈ 1.69 µM), 14%, 83.72% and 12.22 days.
Taken in the same sequence, the figures for `CCC(=O)N1N=C(c2ccccc2)CC1c1cn(-c2ccc(C)cc2)nc1-c1ccc(C)cc1` (stereo not given) were 1.02 µg/mL (≈ 2.27 µM), 1.6 µg/mL (≈ 3.57 µM), 38%, 55.81% and 8.84 days.
As for `Cc1ccc(-c2nn(-c3ccc(Br)cc3)cc2/C=N/NC(=S)Nc2ccccc2)cc1`, the 50% inhibitory concentration (IC50) with Leishmania aethiopica [1] was determined as 2.41 µg/mL (≈ 4.91 µM); in the test with Leishmania aethiopica [3], 3.62 µg/mL (≈ 7.39 µM). The Activity is 30% in the test on Plasmodium berghei [2] and 65.12% with Plasmodium berghei [4]. Also, the Survival in the test on Plasmodium berghei [5] turned out to be 8.84 days.
In the same order, the values of `Cc1ccc(-c2nn(-c3ccc(Br)cc3)cc2C2CC(c3ccccc3)=NN2)cc1` (stereo not given) are 1.88 µg/mL (≈ 4.11 µM), 2.01 µg/mL (≈ 4.4 µM), 28%, 67.44% and 7.88 days.
In the same order, the values of `O=[N+]([O-])c1ccc(-c2nn(-c3ccc(Br)cc3)cc2C2CC(c3ccccc3)=NN2c2ccccc2)cc1` (stereo not given) are 2.01 µg/mL (≈ 3.56 µM), 3.85 µg/mL (≈ 6.82 µM), 32%, 62.79% and 9.84 days.
Consider `Cc1ccc(-c2nn(-c3ccc(C)cc3)cc2/C=N/NC(=S)Nc2ccccc2)cc1`, for which the IC50 came to 2.26 µg/mL (≈ 5.31 µM) in the test with Leishmania aethiopica [1] and 3.01 µg/mL (≈ 7.08 µM) in the test on Leishmania aethiopica [3]. In addition, the Activity with Plasmodium berghei [2] is on record as 34%; in the test with Plasmodium berghei [4] it was 60.47%. The Survival with Plasmodium berghei [5] was determined as 9.23 days.
In the same order, the values of `CC(=O)N(C1=NN(C(C)=O)C(c2cn(-c3ccc(Br)cc3)nc2-c2ccc(C)cc2)S1)c1ccccc1` (stereo not given) are 0.74 µg/mL (≈ 1.29 µM), 0.468 µg/mL (≈ 0.815 µM), 12%, 86.05% and 12.68 days.
Take `Cc1ccc(-n2cc(C=O)c(-c3ccc([N+](=O)[O-])cc3)n2)cc1`: the results for the 50% inhibitory concentration (IC50) with Leishmania aethiopica [1] and with Leishmania aethiopica [3] were 1.56 µg/mL (≈ 5.08 µM) and 3.64 µg/mL (≈ 11.9 µM), respectively. The Activity in the test on Plasmodium berghei [2] was 32%; in the test on Plasmodium berghei [4], 62.79%. Also, the Survival with Plasmodium berghei [5] came to 7.28 days.
On to `CC(=O)N1N=C(c2ccccc2)CC1c1cn(-c2ccc(Br)cc2)nc1-c1ccc([N+](=O)[O-])cc1` (stereo not given), for which the IC50 worked out at 0.89 µg/mL (≈ 1.68 µM) in the test on Leishmania aethiopica [1] and 1.09 µg/mL (≈ 2.05 µM) in the test with Leishmania aethiopica [3]. In addition, the results for the Activity with Plasmodium berghei [2] and in the test on Plasmodium berghei [4] were 26% and 69.77%, respectively. For the same compound, the Survival in the test on Plasmodium berghei [5] worked out at 6.62 days.
With `CCC(=O)N1N=C(c2ccccc2)CC1c1cn(-c2ccc(Br)cc2)nc1-c1ccc([N+](=O)[O-])cc1` (stereo not given), the figures for the IC50 with Leishmania aethiopica [1] and with Leishmania aethiopica [3] were 1.83 µg/mL (≈ 3.36 µM) and 2.12 µg/mL (≈ 3.9 µM), respectively. The values for the Activity in the test with Plasmodium berghei [2] and in the test with Plasmodium berghei [4] were 34% and 60.47%, respectively. The Survival in the test on Plasmodium berghei [5] is 6.82 days.
Taken in the same sequence, the figures for `O=[N+]([O-])c1ccc(-c2nn(-c3ccc(Br)cc3)cc2/C=N/N=c2/scc(-c3ccc(Br)cc3)n2-c2ccccc2)cc1` were 1.07 µg/mL (≈ 1.53 µM), 2.9 µg/mL (≈ 4.14 µM), 28%, 67.44% and 12.26 days.
In the same order, the values of `CCC(=O)N1N=C(c2ccccc2)CC1c1cn(-c2ccc(Br)cc2)nc1-c1ccc(C)cc1` (stereo not given) are 1.79 µg/mL (≈ 3.49 µM), 2.04 µg/mL (≈ 3.98 µM), 42%, 51.16% and 6.86 days.
In the same order, the values of `Cc1ccc(-c2nn(-c3ccc(Br)cc3)cc2C2CC(c3ccccc3)=NN2c2ccccc2)cc1` (stereo not given) are 1.24 µg/mL (≈ 2.32 µM), 2.91 µg/mL (≈ 5.46 µM), 22%, 74.42% and 10.64 days.
Turning to `Cc1ccc(-c2nn(-c3ccc(C)cc3)cc2/C=N/N=C2/SCC(=O)N2c2ccccc2)cc1`, the figures for the IC50 in the test on Leishmania aethiopica [1] and in the test on Leishmania aethiopica [3] were 0.58 µg/mL (≈ 1.25 µM) and 0.882 µg/mL (≈ 1.89 µM), respectively. Further, the figures for the Activity in the test on Plasmodium berghei [2] and in the test on Plasmodium berghei [4] were 10% and 88.37%, respectively. For the same compound, the Survival in the test on Plasmodium berghei [5] amounted to 10.64 days.
Taken in the same sequence, the figures for `Cc1ccc(-n2cc(/C=N/N=c3/scc(-c4ccc(Br)cc4)n3-c3ccccc3)c(-c3ccc([N+](=O)[O-])cc3)n2)cc1` were 1.78 µg/mL (≈ 2.8 µM), 3.11 µg/mL (≈ 4.9 µM), 22%, 74.42% and 12.12 days.
For `CCN(CC)CCCC(C)Nc1ccnc2cc(Cl)ccc12.O=P(O)(O)O.O=P(O)(O)O` (stereo not given) [CHLOROQUINE PHOSPHATE], the Activity with Plasmodium berghei [2] worked out at 0%; in the test on Plasmodium berghei [4], 100%. For the same compound, in the test with Plasmodium berghei [5], the outcome was Active.
Regarding `Cc1ccc(-c2nn(-c3ccc(Br)cc3)cc2/C=N/N=c2/scc(-c3ccc(Br)cc3)n2-c2ccccc2)cc1`, the IC50 with Leishmania aethiopica [1] is 2.21 µg/mL (≈ 3.3 µM); in the test with Leishmania aethiopica [3], 4.06 µg/mL (≈ 6.07 µM). The Activity in the test on Plasmodium berghei [2] is given as 14%; in the test on Plasmodium berghei [4], 83.72%. Further, the Survival with Plasmodium berghei [5] worked out at 11.22 days.
In the same order, the values of `Cc1ccc(-c2nn(-c3ccc(C)cc3)cc2C=O)cc1` are 1.97 µg/mL (≈ 7.13 µM), 4.06 µg/mL (≈ 14.7 µM), 33%, 61.62% and 8.62 days.
In the same order, the values of `Cc1ccc(-c2nn(-c3ccc(C)cc3)cc2/C=C/C(=O)c2ccccc2)cc1` are 2.88 µg/mL (≈ 7.61 µM), 4 µg/mL (≈ 10.6 µM), 26%, 69.77% and 11.6 days.
As for `CCCCCCCCCCCCCCCCOP(=O)([O-])OCC[N+](C)(C)C` [MILTEFOSINE], the IC50 with Leishmania aethiopica [1] is 0.3 µg/mL (≈ 0.736 µM); with Leishmania aethiopica [3], 3.19 µg/mL (≈ 7.83 µM).
As for `Cc1ccc(-c2nn(-c3ccc(Br)cc3)cc2C=O)cc1`, the IC50 was 1.82 µg/mL (≈ 5.33 µM) in the test on Leishmania aethiopica [1] and 3.11 µg/mL (≈ 9.12 µM) in the test on Leishmania aethiopica [3]. Besides, the Activity with Plasmodium berghei [2] is reported as 30%; in the test with Plasmodium berghei [4], 65.11%. The Survival with Plasmodium berghei [5] came out at 8.4 days.
In the same order, the values of `O=Cc1cn(-c2ccc(Br)cc2)nc1-c1ccc([N+](=O)[O-])cc1` are 2.03 µg/mL (≈ 5.45 µM), 4.84 µg/mL (≈ 13 µM), 35%, 59.3% and 8.71 days.
`Cc1ccc(-c2nn(-c3ccc(Br)cc3)cc2/C=C/C(=O)c2ccccc2)cc1`: the IC50 in the test on Leishmania aethiopica [1] turned out to be 1.01 µg/mL (≈ 2.28 µM); with Leishmania aethiopica [3], 1.03 µg/mL (≈ 2.32 µM). Moreover, the Activity in the test on Plasmodium berghei [2] is listed as 22%; with Plasmodium berghei [4], 74.42%. Also, the Survival in the test with Plasmodium berghei [5] came out at 11.8 days.
